In ChEMBL document CHEMBL1156597, “Structure-activity relationship of kahalalide F synthetic analogues” (J Med Chem, 2008):
pIC50: −log10 of the molar value.

Experiments:
DU-145 [1] = experiment: Cytotoxicity against human DU145 cells after 48 hrs by SRB assay; type: functional, cell-based; settings: Homo sapiens, DU-145, 48 h
Procedure, shortened: (§1)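 Cells grown in RPMI 1640 with 10% FBS and penicillin/streptomycin at 37 °C and 5% CO₂, trypsinized, then seeded at 5 × 10³/well. After 18 h drug-free attachment, samples in DMSO/EtOH/PBS (0.5:0.5:99) were added for 48 h continuous exposure. Cells were fixed with cold TCA (1 h, 4 °C) and stained with SRB (10 min). Tris-solubilized stain read at 490 nm. Triplicate wells, mean ± SD; GI₅₀ derived.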

A549 = experiment: Cytotoxicity against human A549 cells after 48 hrs by SRB assay; type: functional, cell-based; settings: Homo sapiens, A549, 48 h; procedure, shortened: as §1
SK-MEL-28 [2] = experiment: Cytotoxicity against human SK-MEL-28 cells
HT-29 = experiment: Cytotoxicity against human HT29 cells after 48 hrs by SRB assay; type: functional, cell-based; settings: Homo sapiens, HT-29, 48 h; procedure, shortened: as §1
SK-MEL-28 [3] = experiment: Cytotoxicity against human SK-MEL-28 cells after 48 hrs by SRB assay; type: functional, cell-based; settings: Homo sapiens, SK-MEL-28, 48 h; procedure, shortened: as §1
DU-145 [4] = experiment: Cytotoxicity against human DU145 cells

For `C/C=C1\NC(=O)[C@H](Cc2ccccc2)NC(=O)[C@@H](C(C)C)NC(=O)[C@@H]([C@H](C)CC)NC(=O)[C@H](NC(=O)[C@H](NC(=O)[C@@H](NC(=O)[C@H](NC(=O)CCCC(C)C)C(C)C)[C@@H](C)O)[C@H](C)CC)[C@H](C)OC(=O)[C@H](C(C)C)NC1=O`, the pIC50 (DU-145 [1]) was 5.03, the pIC50 (A549) was 5.03 and the pIC50 (SK-MEL-28 [2]) was 5.03. For the same compound, the pIC50 (HT-29) was 5.03.

Work on `C/C=C1\NC(=O)[C@H](Cc2ccccc2)NC(=O)[C@@H](C(C)C)NC(=O)[C@@H]([C@H](C)CC)NC(=O)[C@H](NC(=O)[C@H](NC(=O)[C@H](CCCN)NC(=O)[C@H]2CCCN2C(=O)[C@@H](NC(=O)[C@H](NC(=O)[C@@H](NC(=O)[C@H](NC(=O)CCCC(C)C)C(C)C)[C@@H](C)O)C(C)C)C(C)C)[C@H](C)CC)[C@H](C)OC(=O)[C@H](C(C)C)NC1=O` yielded a pIC50 (DU-145 [1]) of 5.47, a pIC50 (A549) of 5.47 and a pIC50 (SK-MEL-28 [2]) of 5.47. The pIC50 (HT-29) was 5.47.

For `C/C=C1\NC(=O)[C@H](Cc2ccccc2)NC(=O)[C@@H](C(C)C)NC(=O)[C@@H]([C@H](C)CC)NC(=O)[C@H](NC(=O)[C@H](NC(=O)CCCC(C)C)[C@H](C)CC)[C@H](C)OC(=O)[C@H](C(C)C)NC1=O`, the pIC50 (A549) was 4.94, the pIC50 (SK-MEL-28 [3]) was 4.94 and the pIC50 (HT-29) was 4.94. The pIC50 (DU-145 [4]) was 4.94.

Compound `C/C=C1\NC(=O)[C@H](Cc2ccccc2)NC(=O)[C@@H](C(C)C)NC(=O)[C@@H]([C@H](C)CC)NC(=O)[C@H](NC(=O)[C@H](NC(=O)[C@H](CCCN)NC(=O)[C@H]2CCCN2C(=O)[C@H](NC(=O)[C@@H](NC(=O)[C@@H](NC(=O)[C@H](NC(=O)CCCN(C)C)C(C)C)[C@@H](C)O)C(C)C)C(C)C)[C@H](C)CC)[C@H](C)OC(=O)[C@H](C(C)C)NC1=O` has a pIC50 (DU-145 [1]) of 5.17, a pIC50 (A549) of 5.17 and a pIC50 (SK-MEL-28 [2]) of 5.17. The pIC50 (HT-29) was 5.17.

In the case of `C/C=C1\NC(=O)[C@H](Cc2ccccc2)NC(=O)[C@@H](C(C)C)NC(=O)[C@@H]([C@H](C)CC)NC(=O)[C@H](NC(=O)[C@H](NC(=O)[C@H]2CCCN2C(=O)[C@H](NC(=O)[C@@H](NC(=O)[C@@H](NC(=O)[C@H](NC(=O)CCCC(C)C)C(C)C)[C@@H](C)O)C(C)C)C(C)C)[C@H](C)CC)[C@H](C)OC(=O)[C@H](C(C)C)NC1=O`, the pIC50 (DU-145 [1]) was 5.44, the pIC50 (SK-MEL-28 [2]) was 5.44 and the pIC50 (HT-29) was 5.44.
